Laboratory results from ChEMBL document CHEMBL1157127, “Aplysinopsin analogs: Synthesis and anti-proliferative activity of substituted (Z)-5-(N-benzylindol-3-ylmethylene)imidazolidine-2,4-diones” (Bioorg Med Chem, 2010).

What was measured:
Format in all cases: functional, cell-based
[1] = system: A549; assay: Antiproliferative activity against human A549 cells after 24 hrs by trypan blue exclusion assay; details: A549, 24 h
Summary of the method: (§1)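 Cells from ATCC. MCF-7 and MDA-231 grown in DMEM with 10% FBS and 1% L-glutamine; A549 and H460 in RPMI 1640 with glutamine, glucose, HEPES, sodium pyruvate and 10% FBS; all at 37 °C, 5% CO2. Treated 24 h at 1, 5, 10, 20 and 40 µM, with DMSO vehicle control. Viability by trypan blue dye exclusion, mean ± SD of four wells.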

[2] = system: MCF7; assay: Antiproliferative activity against human MCF7 cells after 24 hrs by trypan blue exclusion assay; details: MCF7, 24 h; summary of the method: as §1
[3] = system: NCI-H460; assay: Antiproliferative activity against human H460 cells after 24 hrs by trypan blue exclusion assay; details: NCI-H460, 24 h; summary of the method: as §1
[4] = Antiproliferative activity against human MDA231 cells after 24 hrs by trypan blue exclusion assay; details: MDA-MB-231, 24 h; summary of the method: as §1

SMILES | IC50 [1] | IC50 [2] | IC50 [3] | IC50 [4]
O=C1NC(=O)/C(=C/c2cn(Cc3ccccc3Br)c3ccccc23)N1 | 39.5 µM | 4.4 µM | 16.9 µM | 21.8 µM
Cc1ccc2c(c1)c(/C=C1\NC(=O)NC1=O)cn2Cc1ccccc1 | 27.7 µM | 5.2 µM | 14.6 µM | 20.1 µM
N#Cc1ccc(Cn2cc(/C=C3\NC(=O)NC3=O)c3ccccc32)cc1 | > 40 µM | 14.1 µM | 19.1 µM | 17.6 µM
COc1ccc2c(c1)c(/C=C1\NC(=O)NC1=O)cn2Cc1ccccc1 | > 40 µM | 7.2 µM | 28.4 µM | 7 µM
COc1ccc(Cn2cc(/C=C3\NC(=O)NC3=O)c3cc(Br)ccc32)cc1 | 25.2 µM | 16.4 µM | 22.3 µM | 23.2 µM
COC(=O)c1ccc(Cn2cc(/C=C3\NC(=O)NC3=O)c3ccccc32)cc1 | > 40 µM | 15.4 µM | 30.8 µM | 18.4 µM
O=C1NC(=O)/C(=C/c2cn(Cc3ccccc3)c3ccc(Br)cc23)N1 | > 40 µM | 7.6 µM | > 40 µM | 12.4 µM
O=C1NC(=O)/C(=C/c2cn(Cc3ccc(F)cc3)c3ccccc23)N1 | 27.8 µM | 22.3 µM | 16.3 µM | 32.8 µM
Cc1ccc(Cn2cc(/C=C3\NC(=O)NC3=O)c3ccccc32)cc1 | 34.8 µM | 20.2 µM | 26.1 µM | 22.1 µM
O=C1NC(=O)/C(=C/c2cn(Cc3ccccc3)c3ccccc23)N1 | > 40 µM | 27.3 µM | 14.2 µM | 15.7 µM
O=C1NC(=O)/C(=C/c2cn(Cc3ccccc3)c3ccc(Cl)cc23)N1 | 29.7 µM | 9.2 µM | 26.9 µM | 18 µM
O=c1[nH]cc(F)c(=O)[nH]1 [FLUOROURACIL] | 5.4 µM | 15.2 µM | 2.7 µM | 3.5 µM
O=C1NC(=O)/C(=C/c2cn(Cc3ccc([N+](=O)[O-])cc3)c3ccccc23)N1 | > 40 µM | 10.9 µM | > 40 µM | 23.3 µM
O=C1NC(=O)/C(=C/c2cn(Cc3ccc(Cl)cc3)c3ccccc23)N1 | 25.4 µM | 21.4 µM | 25.4 µM | 25.3 µM
